Screening data (PubChem)
SUMO1-SIM PPI – alters human SUMO1 binding to SIM partners | P63165 | 360,000 compounds, 0.33% hits | AID 602429 | inhibition, % at 20 µM | SUMO1 binding to a labelled peptide, TR-FRET, 1 h; in the data active = inhibition above about 37%
Target sequence (P63165 whole entry, looked up): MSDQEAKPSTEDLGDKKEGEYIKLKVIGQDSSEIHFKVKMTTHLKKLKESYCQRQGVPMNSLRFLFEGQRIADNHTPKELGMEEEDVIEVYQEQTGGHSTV
DNMT1 inh – inhibitors of human DNMT1; DNMT1 molecular beacon, Hinp1I cleavage, fluorescence; inhibition (reported as % activation of signal), % at 10 µM; 360,000 compounds, 0.83% hits; AID 588458; in the data active = inhibition above about 50%
NadD inh – NadD (S. aureus) enzyme inhibition; 360,000 compounds, 0.78% hits; purified NadD enzyme, colorimetric absorbance read-out; inhibition, % at 20 µM; in the data active = inhibition above about 26%
LMPTP inh – blocks human LMPTP phosphatase. 360,000 compounds, 0.22% hits. P24666. inhibition, % at 20 µM. recombinant LMPTP-A, OMFP fluorogenic substrate, fluorescence intensity;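 active = compounds that cut the enzyme signal by at least half of the control window in the single-dose screen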;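 note: plate controls were DMSO wells with enzyme plus substrate for no effect and substrate without enzyme for full effect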
Target sequence (P24666 whole entry, looked up): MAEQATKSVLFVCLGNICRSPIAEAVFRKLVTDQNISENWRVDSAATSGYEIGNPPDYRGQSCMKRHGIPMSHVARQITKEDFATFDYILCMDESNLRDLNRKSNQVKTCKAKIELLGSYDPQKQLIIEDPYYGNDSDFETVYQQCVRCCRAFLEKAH
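Assay system: LMPTP-A phosphatase enzyme | Input: 0.625 nM enzyme | Also added: Fluorogenic phosphatase substrate OMFP at 400 µM final | Compound dosing: One test concentration per compound, 20 µM, with 3% DMSO overall | Schedule: 50 min enzyme reaction at room temperature, protected from light | Signal: Fluorescence intensity | Benchmarks: no-enzyme and uninhibited controls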
STEP block – STEP (human) phosphatase inhibition | P54829 | recombinant STEP, OMFP fluorogenic substrate, fluorescence | inhibition, % at 20 µM | 360,000 compounds, 0.25% hits;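 active = inhibition at 20 µM, scaled per plate between control wells, above about 37%, limit read from the data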;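 note: 0% = DMSO with enzyme and substrate and 100% = substrate only without enzyme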
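Also added – OMFP at 25 µM · Test system – STEP tyrosine phosphatase · Technique – FITC-channel fluorescence of OMFP product · Schedule – 20 min at room temperature, dark · Evaluation – control-normalized % inhibition with plate pattern correction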
Scp1 inh – blocks human Scp-1 phosphatase activity; Q9GZU7; Recombinant Scp1, phosphopeptide, malachite green phosphate absorbance; AID 493091; inhibition, % at 20 µM; 340,000 compounds, 0.88% hits;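 active = inhibition above about 50% at 20 µM, limit read from the data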;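 note: plate controls were DMSO wells with enzyme for no effect and wells lacking enzyme for full effect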
Target sequence (Q9GZU7 76-261 limits assumed): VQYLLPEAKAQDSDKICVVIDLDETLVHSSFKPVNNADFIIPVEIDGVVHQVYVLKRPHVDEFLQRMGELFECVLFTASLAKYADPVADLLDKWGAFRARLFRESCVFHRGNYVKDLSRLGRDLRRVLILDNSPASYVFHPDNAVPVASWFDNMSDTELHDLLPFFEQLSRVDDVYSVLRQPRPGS
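System: SCP-1 catalytic domain; Reagent: Phospho 17-mer peptide substrate; Doses: one concentration, 20 µM, with 1.0% DMSO; Incubation: 45 min room-temperature reaction, 5 min colour, 30 min stabiliser; Signal: Phosphate-binding colour reagent, absorbance read at 630 nm.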
Numbers without * were called inactive; / = not tested or not shown; ! = not confirmed by another sample. Compounds with a hit are over-represented: about 2.3% of the library has one in this group of screens.

SMILES | SUMO1-SIM PPI | DNMT1 inh | NadD inh | LMPTP inh | STEP block | Scp1 inh
O=[N+]([O-])c1cccc(-c2c(-c3ccccc3)ncc3cc(F)ccc23)c1 | -16.7 | -4.1 | -3.1 | 1.3 | 3.6 | 1.2
Cn1ccc(C(=O)OCC(=O)Nc2cccc3ccccc23)n1 | 0.4 | -0.4 | -4.6 | -1.0 | -3.8 | -1.0
Cc1cc(C)n2cc(CSCc3ccccc3)nc2n1 | -0.9 | 1.1 | -2.4 | -0.1 | 3.0 | -4.0
CSc1ccc(C2=C/C(=C3/SC(=S)NC3=O)c3ccccc3O2)cc1 | -17.6 | 70.3* | 37.9* | 1.9 | 3.0 | -11.7
Cc1c([N+](=O)[O-])cc(C(=O)Oc2cccc(C(=S)N3CCOCC3)c2)cc1[N+](=O)[O-] | -18.9 | 2.5 | -3.2 | 0.5 | 0.1 | 3.8
O=C(c1cc(Cl)ccc1F)N1CCCC(Nc2ccc3c(c2)OCCO3)C1 (centres undefined) | 8.6 | -3.3 | 5.4 | 0.3 | -0.6 | -8.3
O=C(O)c1cccc(N2C(=O)c3cccc4cccc(c34)C2=O)c1 | -27.6 | 3.7 | -3.9 | -2.2 | 0.1 | 8.1
Cn1c(=O)c(C(=O)Nc2ccccc2S(N)(=O)=O)c(O)c2ccccc21 | 1.5 | -2.4 | -4.7 | 1.3 | 1.0 | -7.4
CCC(CO)Oc1cc(NC(=O)c2ccccc2C)c2ncn(C(C)C)c2c1 (centres undefined) | 50.0* | -45.9 | 1.2 | -2.1 | -3.0 | -5.9
COC1=C/C(=C/c2c(N)n3nc(-c4ccc(C)cc4)sc3nc2=O)C=CC1=O | 7.8 | 4.3 | 35.4* | 1.6 | 3.5 | 20.9
COc1cccc(N=Nc2ccc(O)c3ncccc23)c1 | -10.0 | -7.9 | 34.3* | 3.1 | 1.9 | -9.8
O=C(Nc1ncnc2c1C(c1ccccc1)c1c(ccc3ccccc13)O2)c1ccccc1 (centres undefined) | 0.6 | -14.7 | 25.8 | 2.8 | 2.2 | -8.7
O=C(CSc1nc(-c2ccccc2)nc2c1Cc1ccccc1O2)Nc1ccc(C(=O)O)cc1 | 69.6* | 88.1* | 18.7 | 78.9* | 87.3* | 90.2*
O=C(NC1CCOC1=O)OCc1ccccc1 (centres undefined) | 1.1 | 4.8 | 0.8 | -2.1 | 1.2 | /
Cc1cccc(N2CCN(C(=O)CN3C(=O)NC(C)(C4CC4)C3=O)CC2)c1C (centres undefined) | 44.7* | 46.5 | -3.6 | 0.6 | 0.9 | -0.1
COc1ccc(OC)c(N=c2ssnc2Cl)c1 | 5.9 | -11.9 | 3.9 | 34.0 | 0.4 | -1.3
CCCCN1C(=O)C(=O)NC[C@@H]1CC1CCCCC1 | 44.7* | / | 6.5 | 6.5 | / | /
N=c1c2c3c(sc2nc2n1CCCCC2)CCCCC3 | 3.9 | 4.0 | -4.4 | 0.2 | 42.0* | -2.0
NC(=O)c1cc2ccccc2o/c1=N\NC(=O)c1ccc(F)cc1 | -26.0 | -0.7 | -31.2 | 0.3 | 2.8 | 11.5
C#CCNC(=O)C[C@@H]1C[C@@]2(C(=O)OCC)CCCC=C2N(Cc2ccccc2)C1=O | 2.8 | / | / | -1.0 | / | /
COc1cc(N=c2ssnc2Cl)c(OC)cc1Cl | -7.0 | -4.0 | 0.1 | 48.2*! | 4.4 | 1.7
COC(=O)c1ccccc1NC(=O)CSc1nc(NC(=O)c2ccccc2)c2c(C)c(C)oc2n1 | 66.5* | -7.8 | 6.6 | 1.7 | 1.4 | -4.2
CCOC(=O)c1c(Nc2ccc(Cl)cc2)sc(/C=C2\C=Nc3ccccc32)c1O | 11.0 | 5.1 | 32.7* | 0.7 | -3.3 | 3.1
Cc1cc(/C=C2\SC(=Nc3ccc(F)cc3)NC2=O)c(C)n1-c1ccc(S(N)(=O)=O)cc1 | -1.1 | -27.0 | 65.0* | 2.0 | 2.4 | 3.9
CC(C)C(=O)Nc1nnc(S(=O)(=O)N(C)c2ccc(Cl)cc2)s1 | -0.1 | 0.6 | -4.8 | 0.3 | -3.3 | -12.1
C#CCOCCOCCOCCNc1nc(N2CCN(C(=O)CCCCCCCCCCNC(=O)[C@H](CCCCN)n3cc(C[C@@H](C)CC)nn3)CC2)nc(N2CCN(C(=O)CCCCCCCCCCNC(=O)[C@@H]([C@H](C)O)n3cc(C)nn3)CC2)n1 | 69.8* | -147.8 | 43.4* | 6.8 | 7.7 | 37.6
